From paper PMC11327602 (Heliyon, 2024)
Values joined by “and” are separate entries in the source; they are usually repeats but may differ in a detail not shown here. Equal values may be shown once. Read-outs that look alike come from different tables or passages of the source.

Assays:
[1] = Superoxide anion scavenging assay; conditions: for IC50: read-out: superoxide anion scavenging IC50
[2] = DPPH free radical scavenging activity; conditions: for IC50: read-out: DPPH scavenging IC50
[3] = target: α-Glucosidase (Saccharomyces cerevisiae, UniProt P53341); test: α-Glucosidase inhibition assay; format: biochemical
Chain of α-Glucosidase (P53341 whole entry): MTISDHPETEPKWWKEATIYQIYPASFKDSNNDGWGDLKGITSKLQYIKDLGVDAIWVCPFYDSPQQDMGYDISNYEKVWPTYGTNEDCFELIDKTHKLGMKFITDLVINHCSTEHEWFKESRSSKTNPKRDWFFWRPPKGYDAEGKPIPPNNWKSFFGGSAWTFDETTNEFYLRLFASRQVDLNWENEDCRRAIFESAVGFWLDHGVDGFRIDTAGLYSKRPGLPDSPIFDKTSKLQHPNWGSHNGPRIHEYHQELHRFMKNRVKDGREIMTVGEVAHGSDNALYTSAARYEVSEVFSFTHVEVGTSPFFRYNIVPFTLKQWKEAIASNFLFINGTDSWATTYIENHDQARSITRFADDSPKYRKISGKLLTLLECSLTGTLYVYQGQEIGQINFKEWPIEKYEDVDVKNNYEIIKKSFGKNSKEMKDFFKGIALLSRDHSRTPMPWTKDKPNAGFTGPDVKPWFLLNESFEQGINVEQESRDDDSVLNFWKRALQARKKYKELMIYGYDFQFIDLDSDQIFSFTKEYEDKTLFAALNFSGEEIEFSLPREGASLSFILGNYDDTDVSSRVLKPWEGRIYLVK
Summary of the method: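 Test compound (200–800 μg/mL) pre-incubated 5 min at 37 °C with 2 % w/v starch (sucrose) solution in 0.2 M Tris buffer, pH 8.0. 5 mM p-nitrophenyl-α-D-glucopyranoside added intermittently, then α-glucosidase (1 U/mL), 40 min at 35 °C. Stopped with […]; absorbance read at 405 nm. % inhibition = (control − sample)/control × 100; samples above 50 % taken to IC50.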

[4] = target: Bacillus Pasteurii urease (Sporosarcina pasteurii, UniProt P41020); test: Urease inhibition assay; format: biochemical; conditions: 3 experiments
Chain of Bacillus Pasteurii urease (P41020 whole entry): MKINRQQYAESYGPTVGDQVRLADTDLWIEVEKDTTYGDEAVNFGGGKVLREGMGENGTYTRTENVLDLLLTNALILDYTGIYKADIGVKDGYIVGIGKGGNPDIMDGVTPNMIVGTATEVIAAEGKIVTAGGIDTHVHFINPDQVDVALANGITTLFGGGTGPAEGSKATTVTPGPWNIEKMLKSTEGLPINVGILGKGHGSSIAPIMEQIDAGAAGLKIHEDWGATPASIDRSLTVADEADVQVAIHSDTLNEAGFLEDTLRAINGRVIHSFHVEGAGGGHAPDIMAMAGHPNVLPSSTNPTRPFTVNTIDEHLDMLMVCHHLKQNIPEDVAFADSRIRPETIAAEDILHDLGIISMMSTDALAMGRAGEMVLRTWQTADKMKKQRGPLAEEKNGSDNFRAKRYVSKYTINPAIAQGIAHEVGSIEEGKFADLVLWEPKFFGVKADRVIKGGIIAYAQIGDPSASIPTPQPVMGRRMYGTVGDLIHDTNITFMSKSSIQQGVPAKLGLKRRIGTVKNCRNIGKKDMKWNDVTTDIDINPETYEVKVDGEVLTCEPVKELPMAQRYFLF
Chain of Bacillus Pasteurii urease (P41021 whole entry partner): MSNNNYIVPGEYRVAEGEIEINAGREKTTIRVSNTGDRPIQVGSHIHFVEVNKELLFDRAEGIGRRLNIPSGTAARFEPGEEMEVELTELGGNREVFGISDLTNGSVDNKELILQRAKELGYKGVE
Chain of Bacillus Pasteurii urease (P41022 whole entry partner): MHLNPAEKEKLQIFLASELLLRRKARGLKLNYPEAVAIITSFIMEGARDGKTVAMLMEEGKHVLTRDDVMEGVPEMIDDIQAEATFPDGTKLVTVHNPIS

[5] = target: jack bean urease (Canavalia ensiformis, UniProt P07374); test: Urease inhibition assay; format: biochemical; conditions: for IC50: 3 experiments
Chain of jack bean urease (P07374 whole entry, looked up): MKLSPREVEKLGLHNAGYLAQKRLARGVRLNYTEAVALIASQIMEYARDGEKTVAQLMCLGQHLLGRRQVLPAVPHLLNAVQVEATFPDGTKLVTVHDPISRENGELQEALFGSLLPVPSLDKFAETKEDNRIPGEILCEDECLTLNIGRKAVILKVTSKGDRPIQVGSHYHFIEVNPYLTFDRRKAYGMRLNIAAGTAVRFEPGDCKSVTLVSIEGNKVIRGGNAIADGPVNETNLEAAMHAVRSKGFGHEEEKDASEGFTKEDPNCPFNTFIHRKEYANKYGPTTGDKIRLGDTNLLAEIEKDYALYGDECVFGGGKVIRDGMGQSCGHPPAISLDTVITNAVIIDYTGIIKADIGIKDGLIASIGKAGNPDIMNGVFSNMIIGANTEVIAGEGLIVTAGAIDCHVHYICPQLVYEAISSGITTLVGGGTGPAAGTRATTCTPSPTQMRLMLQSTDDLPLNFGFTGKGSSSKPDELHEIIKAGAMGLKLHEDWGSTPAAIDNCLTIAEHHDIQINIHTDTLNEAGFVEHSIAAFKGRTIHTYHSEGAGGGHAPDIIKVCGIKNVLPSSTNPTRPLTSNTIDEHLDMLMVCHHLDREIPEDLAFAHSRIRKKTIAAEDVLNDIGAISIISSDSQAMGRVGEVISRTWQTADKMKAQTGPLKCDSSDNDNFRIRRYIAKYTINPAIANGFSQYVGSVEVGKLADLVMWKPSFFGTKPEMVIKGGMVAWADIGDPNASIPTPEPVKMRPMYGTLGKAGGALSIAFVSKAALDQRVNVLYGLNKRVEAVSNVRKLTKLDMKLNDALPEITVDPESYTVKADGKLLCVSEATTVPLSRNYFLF

[6] = ABTS method; conditions: for IC50: read-out: ABTS scavenging IC50
[7] = Enzyme (SEM ±) B.P Urease, IC50, mean ± SEM
[8] = Enzyme (SEM ±) J.B Urease, IC50, mean ± SEM

| Structure (SMILES) | IC50 [1] | IC50 [2] | Type of Inhibition (α-glucosidase and α-amylase) [3] | IC50 [4, 7] | Types of inhibition (urease) [5] | IC50 [5, 8] | IC50 [6] | superoxide anion % scavenging ([1]; 25 μM) | superoxide anion % scavenging ([1]; 50 μM) | superoxide anion % scavenging ([1]; 75 μM) | superoxide anion % scavenging ([1]; 100 μM) | DPPH % Scavenging ([2]; 50 μM) | DPPH % Scavenging ([2]; 75 μM) | DPPH % Scavenging ([2]; 100 μM) | ABTS % Scavenging ([6]; 10 μM) | ABTS % Scavenging ([6]; 20 μM) | ABTS % Scavenging ([6]; 30 μM) | ABTS % Scavenging ([6]; 40 μM) | ABTS % Scavenging ([6]; 50 μM) | DPPH % Scavenging ([2]; 25 μM) | further results |
| --- | --- | --- | --- | --- | --- | --- | --- | --- | --- | --- | --- | --- | --- | --- | --- | --- | --- | --- | --- | --- | --- |
| O=C1O[C@H]([C@@H](O)CO)C(O)=C1O [Ascorbic acid, reference compound] | 33.4 µM and 35.4 µM and 39.1 µM and 38 µM | 30.4 µM and 42.2 µM and 45.1 µM and 35 µM |  |  |  |  |  | 39 ± 0.09% and 49 ± 0.05% and 35 ± 0.33% and 25 ± 0.03% | 55 ± 0.05% and 53 ± 0.03% and 57 ± 0.13% and 60 ± 0.07% | 77 ± 0.12% and 75 ± 0.15% and 86 ± 0.53% and 67 ± 0.11% | 90 ± 0.02% and 93 ± 0.01% and 99 ± 0.11% and 82 ± 0.01% | 70.3 ± 0.01% and 68.2 ± 0.17% and 58.1 ± 0.05% and 69.3 ± 0.41% | 85.3 ± 0.01% and 88.1 ± 0.02% and 79.1 ± 0.12% and 95.3 ± 0.01% | 97.2 ± 0.2% and 94.2 ± 0.5% and 84.2 ± 0.18% and 105.2 ± 0.2% |  |  |  |  |  |  |  |
| O=S(=O)(c1ccc(Br)cc1)N(Cc1ccccc1)c1nccs1 [Compound 21, N-benzyl-4-bromo-N-(thiazol-2-yl)benzenesulfonamide] | 45 ± 0.03 µM | ~45.2 µM and 45.2 µM | Competitive | 27 ± 0.48 µM | Non-competitive | 23.06 ± 0.11 µM | ~33 µM and 33 µM | 33 ± 0.3% | 57 ± 0.13% | 82 ± 0.01% | 86 ± 0.11% | 63.5 ± 0.11% | 90.5 ± 0.16% | 99.1 ± 0.32% | 15.1 ± 0.05% | 30.5 ± 0.04% | 46.03 ± 0.11% | 72.05 ± 0.15% | 90.03 ± 0.51% | 35.1 ± 0.05% |  |
| O=S(=O)(c1ccccc1)N(Cc1ccccc1)c1nccs1 [Compound 22, N-Benzyl-N-(thiazol-2-yl)benzenesulfonamide] | 40 ± 0.06 µM | 57.2 ± 0.07 µM | Non-competitive | 18.7 ± 0.23 µM | Competitive | 15.31 ± 0.09 µM | 40.01 ± 0.01 µM | 35 ± 0.02% | 57 ± 0.15% | 80 ± 0.25% | 87 ± 0.15% | 50.1 ± 0.11% | 66.1 ± 0.23% | 79.5 ± 0.05% | 12.04 ± 0.01% | 27.2 ± 0.5% | 47.03 ± 0.06% | 66.11 ± 0.31% | 86.13 ± 0.12% | 31.4 ± 0.08% |  |
| O=S(=O)(c1ccc(Cl)cc1)N(Cc1ccccc1)c1nccs1 [Compound 23, N-benzyl-4-chloro-N-(thiazol-2-yl)benzenesulfonamide] | 47 ± 0.11 µM | 49.15 ± 0.05 µM | Non-competitive | 28.02 ± 0.07 µM | Non-competitive | 25.1 ± 0.28 µM | 30.01 ± 0.11 µM | 39 ± 0.3% | 60 ± 0.56% | 89 ± 0.07% | 103 ± 0.19% | 57.3 ± 0.01% | 70.5 ± 0.16% | 93.05 ± 0.32% | 19.5 ± 0.05% | 39.5 ± 0.24% | 55.13 ± 0.13% | 76.01 ± 0.5% | 93.03 ± 0.31% | 32.6 ± 0.21% |  |
| O=[N+]([O-])c1ccc(S(=O)(=O)N(Cc2ccccc2)c2nccs2)cc1 [Compound 25, N-benzyl-4-nitro-N-(thiazol-2-yl)benzenesulfonamide] |  | 47.1 ± 0.08 µM | Non-competitive | 53.32 ± 0.21 µM | Non-competitive | 48.1 ± 1.19 µM | 29.01 ± 0.14 µM |  |  |  |  | 57.8 ± 0.11% | 71.6 ± 0.03% | 85.1 ± 0.41% | 09.01 ± 0.09% | 28.05 ± 0.04% | 43.09 ± 0.01% | 70.02 ± 0.03% | 81.03 ± 0.91% | 35.2 ± 0.2% | inhibition against both enzymes (J.B. and B.P urease), in words [5]: weak inhibition |
| NC(N)=S [Thiourea, reference compound] |  |  |  |  |  |  |  |  |  |  |  |  |  |  |  |  |  |  |  |  | IC50 ([4]; read-out: Enzyme (SEM ±) B.P Urease, IC50, mean ± SEM): 14.08 ± 0.05 µM; IC50 ([5]; read-out: Enzyme (SEM ±) J.B Urease, IC50, mean ± SEM): 10.12 ± 0.08 µM |
| Cc1c(C)c2c(c(C)c1O)CCC(C)(C(=O)O)O2 (stereo not drawn) [Trolox, reference compound] |  |  |  |  |  |  | 16.4 µM and 19.4 µM and 17.5 µM and 20.3 µM |  |  |  |  |  |  |  | 36.08 ± 0.1% and 26.05 ± 0.03% and 35.01 ± 0.3% and 18.08 ± 0.1% | 58.02 ± 0.62% and 55.02 ± 0.12% and 65.2 ± 0.1% and 40.02 ± 0.62% | 67.03 ± 0.02% and 70.03 ± 0.01% and 77.31 ± 0.07% and 55.03 ± 0.02% | 85.01 ± 0.06% and 82.01 ± 0.05% and 89.01 ± 0.5% and 84.01 ± 0.06% | 105.02 ± 0.02% and 109.2 ± 0.22% and 105.12 ± 0.21% and 93.02 ± 0.02% |  |  |

Further lines, with some results ahead:

| IC50 [1] | IC50 [2] | Type of Inhibition (α-glucosidase and α-amylase) [3] | IC50 [4, 7] | Types of inhibition (urease) [5] | IC50 [5, 8] | IC50 [6] | Structure (SMILES) | superoxide anion % scavenging ([1]; 25 μM) | superoxide anion % scavenging ([1]; 50 μM) | superoxide anion % scavenging ([1]; 75 μM) | superoxide anion % scavenging ([1]; 100 μM) | DPPH % Scavenging ([2]; 50 μM) | DPPH % Scavenging ([2]; 75 μM) | DPPH % Scavenging ([2]; 100 μM) | ABTS % Scavenging ([6]; 10 μM) | ABTS % Scavenging ([6]; 20 μM) | ABTS % Scavenging ([6]; 30 μM) | ABTS % Scavenging ([6]; 40 μM) | ABTS % Scavenging ([6]; 50 μM) | DPPH % Scavenging ([2]; 25 μM) | further results |
| --- | --- | --- | --- | --- | --- | --- | --- | --- | --- | --- | --- | --- | --- | --- | --- | --- | --- | --- | --- | --- | --- |
| 42 ± 0.15 µM | 40.01 ± 0.01 µM | Competitive | 29.05 ± 0.01 µM | Competitive | 26.15 ± 0.02 µM | 37.01 ± 0.04 µM | Cc1ccc(S(=O)(=O)N(Cc2ccccc2)c2nccs2)cc1 [Compound 19, N-Benzyl-4-methyl-N-(thiazol-2-yl)benzenesulfonamide] | 32 ± 0.07% | 59 ± 0.25% | 80 ± 0.11% | 88 ± 0.01% | 65.8 ± 0.03% | 89.6 ± 0.11% | 95.1 ± 0.41% | 18.01 ± 0.09% | 37.05 ± 0.04% | 41.09 ± 0.01% | 69.02 ± 0.03% | 89.03 ± 0.91% | 39.1 ± 0.2% |  |
| 40 ± 0.06 µM | 43.5 ± 0.03 µM | Non-competitive | 22.1 ± 0.35 µM | Competitive | 20.6 ± 0.41 µM | 38.01 ± 0.06 µM | COc1ccc(S(=O)(=O)N(Cc2ccccc2)c2nccs2)cc1 [Compound 20, N-Benzyl-4-methoxy-N-(thiazol-2-yl)benzenesulfonamide] | 31 ± 0.02% | 54 ± 0.12% | 79 ± 0.22% | 85 ± 0.25% | 49.2 ± 0.01% | 56.3 ± 0.83% | 80.2 ± 0.01% | 15.04 ± 0.2% | 22.02 ± 0.05% | 45.08 ± 0.06% | 61.01 ± 0.03% | 82.03 ± 0.07% | 35.2 ± 0.1% |  |
| 59 ± 0.16 µM | 62.5 ± 0.07 µM | Non-competitive | 40.88 ± 0.26 µM | Competitive | 32.11 ± 0.13 µM | 42.12 ± 0.21 µM | O=S(=O)(c1ccc(F)cc1)N(Cc1ccccc1)c1nccs1 [Compound 24, N-benzyl-4-fluoro-N-(thiazol-2-yl)benzenesulfonamide] | 33 ± 0.21% | 45 ± 0.35% | 84 ± 0.25% | 97 ± 0.15% | 44.1 ± 0.55% | 75.1 ± 0.30% | 89.4 ± 0.35% | 25.11 ± 0.11% | 33.6 ± 0.55% | 44.31 ± 0.17% | 48.23 ± 0.51% | 76.23 ± 0.22% | 21.3 ± 0.18% | inhibition against both enzymes (α-glucosidase and α-amylase), in words [3]: weak inhibition |
| ~36 µM and 36 µM | ~38.3 µM and 38.3 µM | Competitive | 38.2 ± 0.36 µM | Non-competitive | 30.11 ± 0.07 µM | ~33 µM and 33 µM | C=CCN(c1nccs1)S(=O)(=O)c1ccc(C)cc1 [Compound 26, N-Allyl-4-methyl-N-(thiazol-2-yl)benzenesulfonamide] | 27 ± 0.07% | 63 ± 0.01% | 73 ± 0.11% | 94 ± 0.51% | 74.8 ± 0.3% | 88.5 ± 0.1% | 99.2 ± 0.2% | 09.02 ± 0.03% | 24.03 ± 0.01% | 43.08 ± 0.09% | 75.07 ± 0.02% | 96.06 ± 0.21% | 43.2 ± 0.8% |  |
